High-throughput results from PubChem.
ABHD4 inh = inhibits mouse alpha/beta hydrolase domain 4; Q8VD66; purified mABHD4, FP-Rh probe fluorescence polarization; inhibition, % at 8.92 µM; hit rate 0.54% among 370,000;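 active means inhibition exceeding the mean over every tested compound plus 3 SD, cut at about 30% in these data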;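 further: 0% = plate median of compound wells and 100% = S159A mutant with DMSO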
Target sequence (Q8VD66 whole entry, looked up, the tested form may be a part): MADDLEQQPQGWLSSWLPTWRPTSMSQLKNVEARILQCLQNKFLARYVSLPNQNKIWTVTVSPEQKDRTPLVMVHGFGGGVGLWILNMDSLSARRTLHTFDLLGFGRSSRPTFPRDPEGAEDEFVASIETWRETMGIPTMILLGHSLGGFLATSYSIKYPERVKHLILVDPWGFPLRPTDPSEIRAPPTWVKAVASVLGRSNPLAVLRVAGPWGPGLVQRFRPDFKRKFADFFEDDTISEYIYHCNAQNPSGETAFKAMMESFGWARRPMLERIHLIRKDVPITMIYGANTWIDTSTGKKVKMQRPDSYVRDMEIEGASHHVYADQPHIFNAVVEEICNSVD
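Test system: mABHD4 protein | Buffer or medium: HEPES pH 7.0 buffer, 150 mM NaCl, 0.01% Pluronic F-127 | Probe or stimulus: FP-Rh fluorescent activity-based probe, added after compound pre-incubation | Timing: Pre-incubation 45 min, probe exposure 60 min, at 25 °C | Technique: Fluorescence polarization, excitation 525 nm, emission 598 nm, BODIPY TMR filters | Repeats: Single well per compound (singlicate)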
SIAE primary = inhibitors of human sialic acid acetylesterase SIAE; Q9HAT2; SIAE FP-Rh probe binding, fluorescence polarization; inhibition, % at 9.66 µM; hit rate 0.69% among 370,000; AID 1053197;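 active means inhibition above a cutoff: mean of compounds within the control limits plus 3 SD of those, cut at about 17% in these data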;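 further: 0% = plate median of compound wells and 100% = probe without SIAE protein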
TCR CD3 inh = human TCR-CD3 binding inhibition; AID 651800; TAMRA-labeled TCR probe fluorescence, biochemical; hit rate 0.37% among 360,000; inhibition, % at 9.4 µM; in the data active means inhibition above about 19%;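 further: recombinant mutant TCR 2C K166C tagged with TAMRA read by polarization; 0% = receptor in buffer alone and 100% = receptor with positive control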
LEDGF integ inh = blocks HIV-1 LEDGF/p75-dependent DNA integration | TR-FRET IN-LEDGF/p75 DNA integration, Eu/Cy5 | inhibition, % at 3.7 µM | hit rate 0.64% among 370,000 | AID 743269;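 active means inhibition above the screen-wide mean plus 3 SD, cut at about 13% in these data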;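 further: signal is the Cy5 over europium emission ratio at 671 and 618 nm; 0% = plate median of compound wells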
TDP2 absorb = blocks human TDP2 phosphodiesterase activity | O95551 | recombinant TDP2, T5PNP hydrolysis, p-nitrophenol absorbance 415 nm | inhibition, % at 12.8 µM | hit rate 0.34% among 370,000 | AID 720702;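 active means inhibition above the mean of all tested compounds plus 3 SD, set per campaign, cut at about 25% in these data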;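 further: 0% = DMSO with enzyme and 100% = buffer with substrate but no TDP2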
Target sequence (O95551 whole entry, looked up): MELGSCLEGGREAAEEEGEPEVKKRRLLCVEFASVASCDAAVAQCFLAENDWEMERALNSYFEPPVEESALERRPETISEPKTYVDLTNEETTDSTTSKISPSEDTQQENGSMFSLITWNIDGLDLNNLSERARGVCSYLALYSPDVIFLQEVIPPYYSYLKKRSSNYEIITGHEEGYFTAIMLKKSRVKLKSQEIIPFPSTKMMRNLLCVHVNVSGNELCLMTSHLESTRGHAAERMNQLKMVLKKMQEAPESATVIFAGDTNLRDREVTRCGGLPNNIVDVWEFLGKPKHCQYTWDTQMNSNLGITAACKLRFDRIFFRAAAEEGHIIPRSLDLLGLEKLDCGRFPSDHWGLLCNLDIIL
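System – recombinant human TDP2 · Amount – 120 nM TDP2 per well · Buffer or medium – Mg2+-containing Tris-HCl buffer, pH 7.5 · Reagent – T5PNP substrate, 5 mM · Dosing – 12.8 µM single point, 1% DMSO · Incubation – 2 h at 37 °C · Measured by – epi absorbance · Read-out basis – percent inhibition · Benchmarks – high control without enzyme, low control DMSO plus TDP2 · Repeats – singlicate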
HTRA1 inh = inhibitors of human serine peptidase HTRA1 | inhibition, % at 5.96 µM | recombinant HTRA1, FP-rhodamine activity-based probe, fluorescence polarization | hit rate 0.5% among 340,000 | Q92743; in the data active means inhibition above about 36%;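 further: 0% = enzyme with DMSO and 100% = wells lacking enzyme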
IN multimer up = activates HIV-1 integrase multimerization in LEDGF counter-screen. shares compounds with LEDGF integ inh. TR-FRET HIV-1 integrase multimerization, biochemical. activation, % at 7.7 µM. hit rate 17% among 2,000. AID 1053131; in the data active means activation above about 8.9%
TRFRET interf = counter-screen for LEDGF/p75 integration inhibitors: TR-FRET optical interference; shares compounds with LEDGF integ inh; TR-FRET optical interference counterscreen, HIV-1 IN multimerization; inhibition, % at 7.7 µM; 2,000 tested, under 10 active; AID 1053135;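 active means inhibition above the mean over all tested compounds plus 3 SD, which no compound reached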;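 further: 0% = integrase with antibodies and DMSO and 100% = antibodies without integrase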
LEDGF integ conf = confirmation of HIV-1 LEDGF/p75-dependent integration inhibitors; inhibition, % at 3.7 µM; shares compounds with LEDGF integ inh; AID 1053136; hit rate 36% among 2,000; TR-FRET LEDGF/p75-dependent HIV-1 integration, biochemical; in the data active means inhibition above about 14%
SIAE confirm = confirmation of human SIAE inhibitors; hit rate 13% among 2,300; inhibition, % at 9.66 µM; shares compounds with SIAE primary; SIAE FP-Rh activity-based probe, fluorescence polarization;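 active means mean inhibition of the replicates above the hit cutoff set in the primary screen, cut at about 17% in these data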;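 further: 0% = SIAE with DMSO and probe and 100% = probe without SIAE; inhibitors lower polarization as more probe stays unbound to SIAE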
The depositor's hits bear a star; . = no result given. Sampled rows, rich in hits. Any-hit rate of the full collection: about 2.2%.

SMILES	ABHD4 inh	SIAE primary	TCR CD3 inh	LEDGF integ inh	TDP2 absorb	HTRA1 inh	IN multimer up	TRFRET interf	LEDGF integ conf	others
Cc1nnc(SCC(=O)Nc2ccc(Cl)cn2)n1Cc1ccccc1	-1	-2	5	16*	1	2	0	-1	0
O=C(CSc1nc2ccccc2nc1N1CCCCC1)N1CCN(S(=O)(=O)c2ccccc2)CC1	0	-1	.	-2	-10	.	.	.	.
Cc1cccc(CNC(=O)NC2CCCCN(Cc3cccc(Cl)c3)C2=O)c1 (configuration not stated)	2	0	.	1	-10	.	.	.	.
COCCCNC(=O)c1cc(S(=O)(=O)NCCCN2CCCC2=O)ccc1Cl	4	-2	2	3	6	10	.	.	.
O=S(=O)(O)c1cc(O)c2cc(Nc3ccccc3)ccc2c1	65*	18*	19*	16*	14	27	41*	-145	44*	SIAE confirm=43*
CCOC(=O)[C@@]12CCC3=C1N(CCC3)C(=O)[C@H](CC(=O)N1CCC(c3ccccc3)CC1)C2	1	5	.	-3	-4	.	.	.	.
C/C(=N\NC(=O)c1cc(C)nc2ccccc12)c1ccco1	3	0	6	7	-7	1	.	.	.
COc1ccc(C(=O)C2(C(=O)Nc3cc(C)cc(C)c3)CC(c3ccccn3)=NO2)cc1 (configuration not stated)	-16	-3	.	-1	4	.	.	.	.
COc1ccc(C(=O)CSc2nnc(-c3ccco3)n2C)cc1	-5	9	-3	1	-7	0	.	.	.
COC(=O)CSc1nnc(NC(=O)c2ccc3c(c2)OCO3)s1	0	19*	18	25*	-6	7	0	-1	-13	SIAE confirm=-2
CCN(CC)S(=O)(=O)c1ccc(N2CC(C(=O)N3Cc4ccccc4CC3C(N)=O)CC2=O)cc1 (configuration not stated)	0	-1	1	3	2	-6	.	.	.
CC(C)C(=O)N[C@H]1[C@H](O)CCC[C@]12C(=O)N(Cc1ccccc1)c1ccccc12	4	-2	.	-3	0	.	.	.	.
CN(C)c1ccc(NC2=C([N+](=O)[O-])CS(=O)(=O)C2)cc1	29	18*	7	24*	4	21	7	-34	1	SIAE confirm=8
CCOC(=O)[C@@]12CCCC=C1N(CCc1ccc(Cl)cc1)C(=O)[C@H]2CC(=O)NCc1ccc(C)o1	2	3	.	2	2	.	.	.	.
C[C@H]1COc2cc(Br)ccc2S(=O)(=O)N1Cc1cn(CCC2OCCO2)nn1	-2	2	.	5	-1	.	.	.	.
O=S1(=O)c2ccc(N3CCN(Cc4ccccc4F)CC3)cc2Oc2ccccc2CN1Cc1cn(Cc2ccc(F)cc2)nn1	4	-1	.	2	5	.	.	.	.
Nc1nc(SCC(=O)N2N=C3/C(=C/c4ccco4)CCCC3C2c2ccco2)n[nH]1 (configuration not stated)	3	-6	-4	18*	9	-3	1	-4	6
O=C(NCCc1ccccc1)C(=O)NCC1CCCO1 (configuration not stated)	-10	-6	1	84*	-11	5	-1	5	-6
COc1cc(CNc2ncnc3c2ncn3[C@H]2CN(Cc3cccc(C(F)(F)F)c3)C[C@@H](COC(C)=O)O2)cc(OC)c1OC	-12	4	4	38*	2	.	1	-7	-8
Cn1c(SCC(=O)NC2CCCC2)nnc1C(F)(F)F	1	-1	-2	2	-5	19	.	.	.
Fc1ccc(-c2n[nH]c(=S)n2N=Cc2cccc(OCc3ccccc3)c2)cc1	0	-8	.	4	-6	.	.	.	.
CC1=NN(c2ccccc2)C(=O)/C1=C\c1cn(-c2ccccc2)nc1C	11	5	-1	-3	-4	-2	.	.	.
O=C(NC(Cc1ccccc1)C(=O)O)/C(=C/c1ccc(Cl)cc1)NC(=O)c1ccccc1 (configuration not stated)	-5	17*	3	20*	11	-5	2	-8	15*	SIAE confirm=1
CN(CC(=O)Nc1cc([N+](=O)[O-])ccc1Cl)Cc1ccc(Br)cc1	6	8	2	14*	-2	-21	1	-3	-6
Cn1c(=O)cc(NCCc2ccccc2)[nH]c1=O	-5	-4	-5	0	0	2	.	.	.
SMILES	ABHD4 inh	SIAE primary	TCR CD3 inh	LEDGF integ inh	TDP2 absorb	HTRA1 inh	IN multimer up	TRFRET interf	LEDGF integ conf	others
CC(=O)Nc1ccc(OCc2cn(CC(=O)c3ccc(O)cc3)nn2)cc1	12	21*	4	15*	6	2	7	-34	8	SIAE confirm=16
C[C@@H]1CN([C@@H](C)CO)C(=O)c2cc(NS(=O)(=O)c3ccc(F)cc3)ccc2O[C@@H](C)CCCCO[C@H]1CN(C)C(=O)NC1CCCCC1	3	-2	3	5	4	-7	.	.	.
O=C1CN(C(=O)COc2ccc(F)cc2Cl)c2ccccc2N1	4	2	6	23*	9	3	1	-4	-5
Oc1ccc(CN2CCN(Cc3ccccc3)CC2)c2cccnc12	8	5	-3	-4	0	28	.	.	.
CC1=C(C(=O)Nc2ccccc2)C(c2ccc(C)o2)n2c(s/c(=C\c3ccco3)c2=O)=N1 (configuration not stated)	5	-4	-2	29*	-1	7	3	-14	6
CC1Cc2ccccc2N1C(=O)CSCC(=O)O (configuration not stated)	6	0	2	16*	-2	15	1	-4	-3
CC(C)Cc1nnc(NC(=O)CCNC(=O)c2ccco2)s1	-1	29*	2	1	15	1	.	.	.	SIAE confirm=1
Cc1ccc(CN2CCN(c3ncccn3)CC2)o1	1	0	-4	-3	0	-5	.	.	.
CN(CC(=O)Nc1ccccc1C(F)(F)F)C(=O)CSc1nc(N)cc(N)n1	3	8	1	0	4	1	.	.	.
Nc1ccc(-n2nc3ccccc3n2)cc1	-4	-2	4	2	10	7	.	.	.
COc1cc(F)cc(C2=CC(=O)C[C@H](c3ccc(F)cc3)C2)c1	1	1	-3	59*	-4	-29	0	-1	-4
CCc1nc2ccccc2c(C(=O)OCC(=O)N(CCOC)c2c(N)n(Cc3ccccc3)c(=O)[nH]c2=O)c1C	2	11	6	-1	8	-6	.	.	.
COCCCNC(=O)c1nnn2c1nc(N)c1cc(Cl)ccc12	6	2	1	-1	4	.	.	.	.
